M5 ag – CHRM5 agonism in calcium assay | P08912 | CHO-K1 hM5 cells, Fluo-8 calcium fluorescence; 0% DMSO wells, 100% maximal acetylcholine response | activation, % at 3 µM | 0.19% of 360,000 active;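 active = activation above the run's mean over test compounds plus 3 SD, cut at about 23% in these data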;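 note: signal is peak over basal fluorescence ratio across the kinetic read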
Target sequence (P08912 whole entry, looked up): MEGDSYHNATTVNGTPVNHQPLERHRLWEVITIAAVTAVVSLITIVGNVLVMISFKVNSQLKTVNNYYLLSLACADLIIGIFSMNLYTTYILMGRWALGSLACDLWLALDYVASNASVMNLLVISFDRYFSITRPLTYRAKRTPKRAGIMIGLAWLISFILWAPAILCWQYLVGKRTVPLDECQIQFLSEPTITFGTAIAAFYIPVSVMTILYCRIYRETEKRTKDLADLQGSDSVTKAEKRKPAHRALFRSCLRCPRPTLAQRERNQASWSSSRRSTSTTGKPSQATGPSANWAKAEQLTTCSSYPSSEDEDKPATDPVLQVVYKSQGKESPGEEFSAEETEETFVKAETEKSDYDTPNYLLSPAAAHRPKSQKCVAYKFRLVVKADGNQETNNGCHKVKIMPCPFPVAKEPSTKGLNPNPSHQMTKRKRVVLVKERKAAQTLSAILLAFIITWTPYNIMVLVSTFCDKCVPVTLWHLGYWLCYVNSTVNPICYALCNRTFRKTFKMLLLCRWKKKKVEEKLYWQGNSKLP
CHRM5 antagonist – antagonists of human muscarinic M5 receptor (CHRM5). P08912. inhibition, % at 3 µM. CHO-hM5 cells, Fluo-8 calcium fluorescence, ACh EC80. AID 624040. 0.59% of 360,000 active;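 active = inhibition above a per-plate cutoff, the mean of that plate's test compounds plus 3 SD, cut at about 27% in these data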
M5 PAM – positive allosteric modulators of human muscarinic M5 receptor. 0.3% of 360,000 active. CHO-K1 hM5, Fluo-8 calcium, ACh EC20 PAM; 0% = ACh EC20, 100% = ACh EC100. P08912. activation, % at 3 µM;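 active = activation above the run cutoff, the mean activation of all test compounds plus 3 SD, cut at about 18% in these data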
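Assay system: CHO-K1 hM5 cells / Incubation: Fluo-8 loading 80 min at 37 °C plus 30 min room temperature / Technique: Fluo-8 calcium dye fluorescence, kinetic read / Repeats: single replicate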
M4 PAM – CHRM4 positive allosteric modulation | CHO-K1 hM4/Gqi5, Fluo-8 calcium fluorescence, ACh EC20; 0% = ACh EC20, 100% = maximal ACh | activation, % at 3 µM | 0.4% of 360,000 active;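 active = activation above its plate's cutoff, the mean activation of sample wells plus 3 SD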
M4 antag – CHRM4 antagonism in calcium assay. P08173. CHO-hM4 cells, ACh EC80, Fluo-8 calcium fluorescence. inhibition, % at 3 µM. 0.73% of 360,000 active;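 active = inhibition above its plate's cutoff, the mean inhibition of sample wells plus 3 SD, cut at about 27% in these data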
M4 ag – CHRM4 agonism in calcium assay. AID 624127. activation, % at 3 µM. CHO-K1 hM4/Gqi5, Fluo-8 calcium fluorescence; vehicle 0%, full acetylcholine response 100%. 0.14% of 360,000 active;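 active = activation above the run mean over all test wells plus 3 SD, cut at about 32% in these data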;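 note: peak over basal fluorescence ratio per well then scaled between controls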
Hits are given with their value; 0 = inactive; - = not tested or not shown. Rows were chosen to be rich in hits. Some 1.9% of all compounds tested hit in one or more screens of this group.

SMILES	M5 ag	CHRM5 antagonist	M5 PAM	M4 PAM	M4 antag	M4 ag
C[N+]1(C)[C@@H]2CC(OC(=O)[C@H](CO)c3ccccc3)C[C@H]1[C@@H]1O[C@@H]12 (some centres undefined)	0	98	0	-	-	-
CCN(CC)CCC(=O)O[C@H]1CC[C@]2(C)C3CC[C@@]4(C)C(CC[C@]4(C)O)C3CC[C@H]2C1 (some centres undefined)	0	0	0	0	28	0
CC(C)Cc1[nH]c(=O)c(C#N)c2c1CCC2	0	0	0	0	0	0
C[N+]1(C)[C@@H]2CC[C@H]1CC(OC(=O)C(c1ccccc1)c1ccccc1)C2 (some centres undefined)	0	99	0	0	99	0
O=C1NC(=O)N(c2cccc(Cl)c2)C(=O)/C1=C\c1ccc(Sc2nc3ccccc3[nH]2)o1	36	0	0	0	0	0
CCC(=O)C(CCN1CCOCC1)(c1ccccc1)c1ccccc1	0	0	0	0	0	0
Cc1ccc(S(=O)(=O)N[C@@H](CCCCN)C(=O)CCl)cc1	39	0	0	0	0	0
CC(C)COC(=O)c1ccccc1C(=O)OCC(C)C	0	0	0	0	0	0
CCCn1ncc(CN2CCCC(C(=O)c3cccc(OC)c3)C2)c1C (centres undefined)	0	0	0	0	55	0
CCN1CCN(c2ccc([N+](=O)[O-])cc2C(=O)OC)CC1	0	0	0	0	0	0
COC(=O)C1C(O)C(C)C(O)C(C)/C=C\C=C(/C)C(=O)Nc2c(C)c(OC(C)=O)c3c(c2O)C(=O)C(C)=C2OCOC(=C23)/C(C)=C/C(C)(O)C(O)C(C)C1O (centres undefined)	0	0	0	0	0	0
CN1[C@@H]2CC[C@H]1CC(OC(=O)C1C=Nc3ccccc31)C2 (some centres undefined)	0	0	0	0	0	0
NC(N)=Nc1ccc2[nH]c3c(c2c1)C[C@@]1(O)[C@H]2Cc4ccc(O)c5c4[C@@]1(CCN2CC1CC1)[C@H]3O5	0	0	0	0	0	0
Cc1nc2ccccc2c(=O)n1-c1cccc(O)c1	0	0	0	17	0	0
Cc1ccc2nsnc2c1-n1c(C)nc2ccccc2c1=O	0	0	0	30	0	0
S=C1NCCN1	0	0	0	0	30	0
CC1(C)C(C(=O)N2CCN(C(=O)c3ccccc3)CC2)C1(C)C	0	0	0	0	0	0
CC(C)[N+](C)(CCC(C(N)=O)(c1ccccc1)c1ccccc1)C(C)C	0	99	0	0	100	0
Cc1cc(C=C2C(=O)N(C)C(=S)N(C)C2=O)c(C)n1-c1ccncc1	0	0	0	0	0	0
Cc1ccc(S(=O)(=O)NCCC(=O)Nc2ccc(Cl)cc2C(=O)c2ccccc2)cc1	0	0	0	0	0	0
CCOC(=O)/C(CCCN(CC)CC)=N\O	0	35	0	0	34	0
CCN1/C(=C\C=C\C2=[N+](CC)c3ccccc3C2(C)C)C(C)(C)c2ccccc21	302	94	0	0	92	252
C=CC[C@@H](C)CC(=O)C(CCCN=[N+]=[N-])SOOc1ccccc1 (some centres undefined)	0	0	0	0	0	0
Cc1nc2sccc2c(=O)n1-c1ccccc1Cl	0	0	0	0	0	0
COc1cc(/C=C/[N+](=O)[O-])ccc1O	0	0	0	0	0	0
SMILES	M5 ag	CHRM5 antagonist	M5 PAM	M4 PAM	M4 antag	M4 ag
CCOC(=O)C1CCCN(c2ccc([N+](=O)[O-])c3nonc23)C1 (centres undefined)	185	52	0	0	53	314
CC(C)CC(=O)NC(Oc1ccc(Cl)cc1)C(Cl)(Cl)Cl (centres undefined)	0	0	0	0	0	0
Cc1ccc(-c2nc3ccccc3c(=O)n2-c2cccc(O)c2)cc1	0	0	0	0	0	0
NNCc1cccc(O)c1	0	0	0	0	0	0
CCOC(=O)[C@@]1(C#N)[C@@H]2C=CC(C(N)=O)=CN2[C@@H](C(N)=O)[C@@H]1c1cccc(Cl)c1	0	0	31	0	0	0
CCN(CC)c1ccc(/C=C/[N+](=O)[O-])cc1	96	90	0	0	29	71
CCN1C(=O)CC(c2cccnc2)=Nc2ccccc21	0	0	19	0	0	0
C[CH2][Hg][S]c1ccccc1C(=O)O	0	0	0	33	36	0
CCOC(=O)[C@]1(C#N)[C@@H]2C=CC(C(N)=O)=CN2[C@@H](C(N)=O)[C@@H]1c1ccc(F)cc1	0	0	0	0	0	0
CCCC[N+]1(C)[C@@H]2CC(OC(=O)[C@H](CO)c3ccccc3)C[C@H]1[C@@H]1O[C@@H]12 (some centres undefined)	0	72	0	0	92	0
C[N+]1(C)C2CC(OC(=O)C(CO)c3ccccc3)CC1C1OC12 (centres undefined)	0	99	0	-	-	-
O=C1NC(=O)N(c2ccccc2)C(=O)/C1=C/c1ccc(Sc2ccccc2)o1	0	0	0	0	0	0
O=C(NC1CCCCC1)N1Cc2cc(N3CCOCC3)ccc2-n2nncc2C1	0	0	0	0	0	0
CC(C)CN(C(=O)CN1CC=C(c2ccccc2)CC1)c1c(N)n(CC(C)C)c(=O)[nH]c1=O	0	0	0	0	0	0
CCN(C(=O)CN1CC=C(c2ccccc2)CC1)c1c(N)n(Cc2ccccc2)c(=O)[nH]c1=O	0	0	0	0	0	0
CC1CCCN(c2ccc(C(=O)N3CCC4(CC3)OCCO4)cc2[N+](=O)[O-])C1 (centres undefined)	0	0	0	0	0	0
O=C1NC(=O)N(c2ccccc2F)C(=O)/C1=C/c1ccc(Sc2nc3ccccc3[nH]2)o1	0	0	0	0	0	41
O=C(NCC1=C(c2cccc3ccccc23)C[C@@H]2CC[C@H]1N2Cc1ccco1)c1ccncc1	0	0	0	0	0	0
COc1ccccc1CCNC1C2CC3CC(C2)CC1C3 (centres undefined)	0	0	0	0	32	0
CC(=O)OC(C)(C)/C=C/C(=O)C(C)(O)C1C(O)CC2(C)C3CC=C4C(CC(O)C(=O)C4(C)C)C3(C)C(=O)CC12C (centres undefined)	0	0	0	16	0	0
CCN(CC)c1ccc(/C=C2/C(=O)NC(=O)N(Cc3ccco3)C2=O)cc1	0	0	0	0	0	0
O=C1CC(c2cccnc2)=NN1c1ccc(Cl)cc1Cl	0	0	0	0	0	0

Compound activity deposited in PubChem by The Scripps Research Institute Molecular Screening Center.
